Like-named read-outs stand apart in the source and are kept apart here. Marks after values point to notes of the source that are not given here. Where a SMILES comes first, the peptide text is derived from it. Bridges are numbered along the chain shown (N, C = ends). [ ]: non-standard residue; d: D form. βAla = NCCC(=O)O
Key:
[1] = system: human cervical cancer SiHa cells; assay: Antitumour activity of different CIGB-300 regimens; type: in vivo, NIH nu/nu nude mice; details: 200 μg intratumoural per injection, tumour volume by caliper
[2] = 2 ml at a single tumour site, ref Soriano-García et al, 2013, cited from earlier work
[3] = Pharmacokinetics of unincorporated CIGB-300 in plasma; type: in vivo, human; details: both groups; highest levels only during the first hour after injection
[4] = system: high-grade squamous intraepithelial lesions; details: intralesional injections; ref Solares et al, 2009; cited from earlier work
[5] = type: in vivo, NIH nu/nu nude mice; details: 100 μg 99mTc-radiolabelled CIGB-300 intratumour in 0.2 or 0.5 ml PBS
In short: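 Female 6–8-week NIH nu/nu mice carried subcutaneous SiHa xenografts (5 × 10^6 cells, right inguinal flank). At 150 mm3, tumours received 100 μg 99mTc-labelled test compound in 0.025, 0.05, 0.2 or 0.5 ml PBS. Planar gamma-camera images were taken immediately and at 0.25, 1, 4, 24, 48 h. Tumour ROI signal was expressed as percent of the total initial image.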

[6] = type: in vivo, human; details: for Biological half-life (tumour): corrected for radioactive decay; for AUC24 (tumour): tumour uptake curve over 24 h; for Maximum uptake (mg CIGB-300): tumour uptake, two sites 0.5 ml each
In short: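 The first patient dose was 99mTc-labelled and injected at two equidistant points, ~2 cm deep (0.5 ml each). Whole-body gamma-camera images were taken at 10 min and 1, 2, 4, 8, 12, 24 h, with tumour static views at 3 and 24 h. Uptake was quantified by MIRD methodology, with tumour mass from baseline MRI. Half-life used decay-corrected fits, and AUC used mono/biexponential fits.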

[7] = Safety evaluation: local and systemic adverse events; type: in vivo, human; details: both groups
In short: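 Patients received 35 or 70 mg intralesionally once daily for three consecutive days at weeks 1, 3 and 5. Local and systemic adverse events and routine laboratory parameters were recorded. Systemic toxicity was followed for 24 h after each dose, with cardiovascular monitoring during injection and vital signs. The probability of exceeding 30% grade 3 events per group was estimated.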

[8] = system: stage IIB cervical cancer; assay: Therapeutic response by MRI; type: in vivo, human; details: 1-year follow-up
In short: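 MRI response was graded by RECIST before and after three peptide cycles, then quarterly for 1 year. Follow-up came after chemoradiotherapy: cisplatin 40 mg m−2 weekly for 6 weeks with 5040 cGy external beam in 28 fractions, then 2600 cGy intracavitary in four fractions. CT and abdominal/gynaecological ultrasonography were used to detect metastasis.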

[9] = system: B23/NPM; assay: In situ B23/NPM expression in tumour biopsies by immunohistochemistry; type: in vivo, human
In short: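 Paraffin-embedded tumour biopsies were taken before and after the three treatment cycles. After deparaffinisation, sections were immunostained with a human B23/NPM monoclonal primary antibody and a commercial immunostaining kit, developed with peroxidase and counterstained with hematoxylin. Pre/post values were compared by paired Student's t-test or Wilcoxon test, chosen by the Shapiro–Wilk normality result.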

[10] = system: histamine; assay: Histamine levels in plasma; type: in vivo, human; details: both groups
In short: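 Stage IIB cervical carcinoma patients received 35 or 70 mg intralesionally. Plasma histamine was measured by commercial EIA before, immediately after, and 5, 15, 30 and 60 min after the first administration. Spearman rank correlation was run between histamine and plasma peptide concentration, and between histamine and allergic-reaction severity.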

For CSCC[C@@H]1NC(=O)[C@H](Cc2c[nH]c3ccccc23)NC(=O)[C@@H](NC(=O)CCNC(=O)[C@H](CCC(N)=O)NC(=O)[C@@H]2CCCN2C(=O)[C@@H]2CCCN2C(=O)[C@H](CCCNC(=N)N)NC(=O)[C@H](CCCNC(=N)N)NC(=O)[C@H](CCCNC(=N)N)NC(=O)[C@H](CCC(N)=O)NC(=O)[C@H](CCCNC(=N)N)NC(=O)[C@H](CCCNC(=N)N)NC(=O)[C@H](CCCCN)NC(=O)[C@H](CCCCN)NC(=O)[C@H](CCCNC(=N)N)NC(=O)CN)CSSC[C@@H](C(=O)O)NC(=O)[C@H]([C@@H](C)O)NC(=O)CNC(=O)[C@H](CC(C)C)NC(=O)[C@H](Cc2c[nH]cn2)NC(=O)[C@H](CCCNC(=N)N)NC(=O)[C@@H]2CCCN2C(=O)[C@H](CO)NC1=O [CIGB-300] (H-GRKKRRQRRRPPQ[βAla]CWMSPRHLGTC-OH; disulfide 15-25; N-terminus and C-terminus assumed), the “Three cycles of three consecutive daily injections” value [1] is listed as “minimal frequency required to reduce tumour growth”, the Maximum tumour uptake ([2]; 35 mg) is listed as 14.9 ± 6.4 mg and the Maximum tumour uptake ([2]; 70 mg) is listed as 10.4 ± 8.3 mg. For the same compound, the “CIGB-300 levels in blood over time” value [3] was “near undetectable after 8 h”, the “Patients with full histological regression” value [4] was 19% and the “Patients with significant colposcopic response” value [4] was 90%. The “Previously positive patients with negative human papillomavirus DNA” value [4] was 48%, the “CIGB-300 tumour uptake, higher injection volume” value [5] was “worse tumour uptake” and the “Biological half-life (tumour)” value ([6]; group I 35 mg, N=6, mean±s.d.) was 3.9±0.9 (2.6–5.5) h. For the same compound, the “Biological half-life (tumour)” value ([6]; group II 70 mg, N=7, mean±s.d.) was 6.2±1.9 (3.5–10.1) h, the “Maximum uptake (mg CIGB-300 per g tumour)” value ([6]; group II 70 mg, tumour mass estimated by MRI, N=6, mean±s.d.) was 1.1±0.8 (0.4–2.7) ^b mg g^−1 and the “Maximum tumour uptake, 70 mg compared with 35 mg” value ([6]; mean values, P=0.01) was “two-fold higher”. The “AUC24 (tumour)” value ([6]; group I 35 mg, N=6, mean±s.d.) was 132±72.2 (45.3–235) mg h, the “AUC24 (tumour)” value ([6]; group II 70 mg, N=7, mean±s.d.) was 385±167 (90.3–646) mg h and the “Maximum uptake (mg CIGB-300)” value ([6]; group I 35 mg intralesional, N=6, mean±s.d.) was 16.1±8.9 (3.8–27.2) mg. The “Maximum uptake (mg CIGB-300)” value ([6]; group II 70 mg intralesional, N=7, mean±s.d.) was 31.3±12.9 (9.9–48.7) mg, the “Blood counts and serum chemistry values, baseline vs post-treatment” value [7] was “no differences” and the “Deaths because of disease progression, whole trial” value ([8]; both groups) was “four”. For the same compound, the “Deaths because of disease progression, group I” value ([8]; group I (35 mg)) was “three”, the “B23/nucleophosmin expression at the nucleoplasm” value ([9]; after CIGB-300 treatment) was “not considerably modified” and the “Patients with reduced nucleolar B23/NPM expression after CIGB-300 treatment” value ([9]; evaluated patients of both groups) was 10 out of the 12. For the same compound, the “Levels of in situ B23/NPM in tumour biopsies, post CIGB-300” value ([9]; group I (35 mg), N=6, mean±s.d., baseline 56.0±17.6, Student's t-test p 0.14) was 36.4±18.9, the “Time to return of plasmatic histamine to normal levels (1 ng ml^−1)” value ([10]; after first injection, rapid increase first) was 15 min and the “Overall histamine median when grade 1 allergic-like events occurred” value ([10]; plasma) was 0.7 ng/mL. For the same compound, the “Overall histamine median when grade 2 allergic-like events occurred” value ([10]; plasma) was 3.5 ng/mL.
